Format in all cases: functional, cell-based
Settings in all cases: Homo sapiens

The test system of test [1] is CAKI-1. As to the kind of experiment: Compound was evaluated for cytotoxicity against CAKI-1(renal) cell line.
The subject of test [2] is NCI-H23. As to the kind of experiment: Compound was evaluated for cytotoxicity against NCI-H23 (lung) cell line.
The test system of test [3] is SNB-7. Briefly: Compound was evaluated for cytotoxicity against SNB-7 (CNS) cell line.
The subject of test [4] is CCRF-CEM. Briefly: Compound was evaluated for cytotoxicity against CCRF-CEM (leukemia) cell line. The procedure, abridged:
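Human leukemia CEM cells grown in culture and exposed to the nucleosides. In one set of runs the adenosine deaminase inhibitor 2′-deoxycoformycin was also present during the incubation.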

Test [5] deals with SK-MEL-28. As to the kind of experiment: Compound was evaluated for cytotoxicity against SK-MEL-28 (melanoma) cell line.
In test [6] the test system is DLD-1. Briefly: Compound was evaluated for cytotoxicity against DLD-1(colon) cell line.

For orientation: IC50 means the midpoint of a concentration-inhibition curve. A lower IC50 goes with greater potency. As for `Nc1nc(N)c2ncn(C3SC(CO)C(O)C3O)c2n1` (centres undefined), the half-maximal inhibitory concentration (IC50) in test [1] is 20 µM; in test [2], > 25 µM; in test [3], 1 µM; in test [4], 0.34 µM; in test [5] it was 0.34 µM; in test [6], > 25 µM.

Consider `Nc1nc(F)nc2c1ncn2[C@H]1S[C@H](CO)[C@@H](O)[C@@H]1O`, for which the half-maximal inhibitory concentration (IC50) in test [1] is 20 µM; in test [2], > 100 µM; in test [3], > 100 µM; in test [4] it was > 130 µM; in test [5], > 100 µM; in test [6], > 100 µM.

Take `Nc1nc(F)nc2c1ncn2[C@@H]1S[C@H](CO)[C@@H](O)[C@@H]1O`: the IC50 in test [1] is 10 µM; in test [2], > 90 µM; in test [3], > 90 µM; in test [4], 30 µM; in test [5], > 90 µM; in test [6], > 90 µM.

Take `Nc1nc(O)c2ncn(C3SC(CO)C(O)C3O)c2n1` (centres undefined): the 50% inhibitory concentration (IC50) in test [1] is 14 µM; in test [2] it was > 20 µM; in test [3] it was 1.1 µM; in test [4], 0.57 µM; in test [5] it was 1.1 µM; in test [6], > 20 µM.

The values are drawn from ChEMBL document CHEMBL1131122, “Synthesis and biological activity of certain 4'-thio-D-arabinofuranosylpurine nucleosides” (J Med Chem, 1998).
